Measurements reported in publication PMC4973392 (Angewandte Chemie (International ed. in English), 2016).

Experiments:
Ubc9-E42A mutant = Ubc9-E42A mutant (Homo sapiens, UniProt P63279, E42A); test: sumoylation of fluorescent substrate peptide with Ubc9-E42A mutant; format: biochemical; conditions: at any concentration
E1-SUMO thioester = molecular target: T1, E1-SUMO thioester (Homo sapiens, UniProt Q9UBE0+Q9UBT2); test: E1-SUMO thioester formation with fluorescently labeled SUMO-1; format: biochemical; conditions: at relevant concentrations
T1 sequence (Q9UBE0 1-346): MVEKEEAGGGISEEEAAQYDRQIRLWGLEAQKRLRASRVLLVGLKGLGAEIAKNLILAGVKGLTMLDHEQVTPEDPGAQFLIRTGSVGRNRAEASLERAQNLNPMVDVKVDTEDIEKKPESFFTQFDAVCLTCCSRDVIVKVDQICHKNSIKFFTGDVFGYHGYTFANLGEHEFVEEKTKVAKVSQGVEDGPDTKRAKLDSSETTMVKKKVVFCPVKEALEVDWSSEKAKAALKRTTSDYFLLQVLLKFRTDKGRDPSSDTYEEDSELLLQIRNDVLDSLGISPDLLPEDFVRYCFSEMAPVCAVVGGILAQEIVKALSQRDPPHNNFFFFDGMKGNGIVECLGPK
T1 sequence (Q9UBT2 1-640): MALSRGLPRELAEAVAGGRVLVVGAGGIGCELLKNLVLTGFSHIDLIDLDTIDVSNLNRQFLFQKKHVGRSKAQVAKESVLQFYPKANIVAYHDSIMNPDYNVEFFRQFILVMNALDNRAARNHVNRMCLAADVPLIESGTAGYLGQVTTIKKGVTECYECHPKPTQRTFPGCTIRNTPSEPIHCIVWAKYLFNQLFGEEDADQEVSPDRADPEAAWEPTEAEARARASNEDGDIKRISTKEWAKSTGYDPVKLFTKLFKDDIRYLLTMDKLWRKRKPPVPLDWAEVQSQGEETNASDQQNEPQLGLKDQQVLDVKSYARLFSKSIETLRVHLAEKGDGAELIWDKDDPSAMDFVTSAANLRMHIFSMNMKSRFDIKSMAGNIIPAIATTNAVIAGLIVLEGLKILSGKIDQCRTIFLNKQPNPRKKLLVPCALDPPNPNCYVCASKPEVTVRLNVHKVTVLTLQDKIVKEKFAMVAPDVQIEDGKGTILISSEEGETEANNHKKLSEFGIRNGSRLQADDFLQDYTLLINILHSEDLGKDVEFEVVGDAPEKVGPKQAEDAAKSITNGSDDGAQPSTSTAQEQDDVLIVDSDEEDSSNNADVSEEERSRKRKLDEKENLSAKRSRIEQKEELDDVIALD
Method in brief: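 E1–SUMO thioester formation was followed using fluorescently labeled SUMO-1 in the presence of the test compound. The negative-control lane omitted E1.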

IκBα sumoylation = test: conjugation of SUMO to full-length recombinant IκBα; format: biochemical
RanGAP1 sumoylation = test: conjugation of SUMO to recombinant protein fragment of RanGAP1; format: biochemical
Ubc9 [1] = molecular target: T2, Ubc9 (Homo sapiens, UniProt P63279); format: biochemical; conditions: SUMO-1 conjugation to peptide substrate
E2-SUMO thioester = E2-SUMO thioester (Homo sapiens, UniProt P63279); test: E2-SUMO thioester formation with fluorescently labeled SUMO-1; format: biochemical; conditions: at concentrations that correlated well with the IC50
Ubc9 [2] = molecular target: T2, Ubc9; test: 1H-15N HSQC NMR chemical shift perturbation; format: binding
Method in brief: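 1H-15N HSQC spectra recorded with 200 μM Ubc9 in a solution saturated with the test compound. Chemical shifts of selected residues were compared between apo and compound-bound protein.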

Ubc9-K59A mutant = Ubc9-K59A mutant (Homo sapiens, UniProt P63279, K59A); test: sumoylation of fluorescent substrate peptide with Ubc9-K59A mutant; format: biochemical; conditions: at any concentration
Ubc9-K59A mutant, sequence (P63279 whole entry K59A): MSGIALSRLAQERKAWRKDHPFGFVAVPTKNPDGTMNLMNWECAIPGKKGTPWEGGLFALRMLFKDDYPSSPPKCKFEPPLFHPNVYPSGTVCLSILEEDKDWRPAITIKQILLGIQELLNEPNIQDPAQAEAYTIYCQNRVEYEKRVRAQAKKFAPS

T2 sequence (P63279 whole entry): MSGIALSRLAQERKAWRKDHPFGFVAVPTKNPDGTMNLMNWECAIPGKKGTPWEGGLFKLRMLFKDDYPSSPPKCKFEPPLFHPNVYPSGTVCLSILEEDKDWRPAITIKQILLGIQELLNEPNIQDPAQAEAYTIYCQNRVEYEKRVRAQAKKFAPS
Ubc9-E42A mutant, sequence (P63279 whole entry E42A): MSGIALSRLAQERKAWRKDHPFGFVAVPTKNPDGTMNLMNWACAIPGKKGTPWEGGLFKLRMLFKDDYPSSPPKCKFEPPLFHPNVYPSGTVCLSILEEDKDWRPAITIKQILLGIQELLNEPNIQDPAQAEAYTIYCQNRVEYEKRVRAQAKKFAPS
E2-SUMO thioester, sequence (P63279 whole entry): as the sequence (P63279 whole entry) above

Oc1ccccc1-c1ccccc1O [compound 1, 2,2′-bisphenol]
inhibition of Ubc9 E42A mutant (Ubc9-E42A mutant): neither mutant was inhibited | effect on formation of the E1-SUMO thioester (E1-SUMO thioester): no effect | effect on conjugation of SUMO to IκBα (IκBα sumoylation): inhibited | effect on conjugation of SUMO to RanGAP1 fragment (RanGAP1 sumoylation): inhibited | IC50 (Ubc9 [1]): 5.8 ± 0.1 mM | effect on formation of the E2-SUMO thioester (E2-SUMO thioester): inhibited | binding to Ubc9 in solution (chemical shift perturbations) (Ubc9 [2]): specific binding | inhibition of Ubc9 K59A mutant (Ubc9-K59A mutant): neither mutant was inhibited
